Reference: ChEMBL document CHEMBL1158343, “Synthesis, antimicrobial and antiviral evaluation of substituted imidazole derivatives” (Eur J Med Chem, 2009)
Values after ≈ are worked out from the molar mass of the structure shown.

Tests used:
Candida albicans = assay: Antimicrobial activity against Candida albicans after 48 hrs by tube dilution method; format: functional
How it was run: (§1)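 Tube dilution in DMSO (stock 100 mg/ml) with serial dilutions; incubation 37 °C for 48 h for C. albicans (other organisms' times truncated in text). MIC read as lowest concentration inhibiting visible growth. Norfloxacin (bacteria) and fluconazole (fungi) as reference drugs.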

Staphylococcus aureus = assay: Antimicrobial activity against Staphylococcus aureus after 24 hrs by tube dilution method; format: functional; how it was run: as §1
Aspergillus niger = assay: Antimicrobial activity against Aspergillus niger after 7 days by tube dilution method; format: functional; details: 168 h; how it was run: as §1
Bacillus subtilis = assay: Antimicrobial activity against Bacillus subtilis after 24 hrs by tube dilution method; format: functional; how it was run: as §1
Escherichia coli = assay: Antimicrobial activity against Escherichia coli after 24 hrs by tube dilution method; format: functional; how it was run: as §1
[1] = Cytotoxicity against african green monkey Vero cells assessed as alteration in cell morphology; format: cell-based; details: chlorocebus sabaeus
How it was run: (§2)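 Uninfected cell cultures tested in parallel with the CPE-reduction antiviral assay; cells grown to confluency, then serial compound dilutions added and incubated at 37 °C (3 days in the parallel antiviral set-up). Read-out is microscopic examination of morphology; value is the minimum cytotoxic concentration, the lowest causing a microscopically detectable alteration of normal cell morphology.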

Human alphaherpesvirus 1 [2] = assay: Antiviral activity against thymidine kinase-deficient acyclovir-resistant HSV1 KOS infected in human HEL cells assessed as reduction in virus-induced cytopathogenicity after 3 days; format: functional, organism-based; details: Human alphaherpesvirus 1, KOS, 72 h
Sindbis virus = assay: Antiviral activity against Sindbis virus infected in african green monkey Vero cells assessed as reduction in virus-induced cytopathogenicity after 3 days; format: functional, organism-based; details: 72 h
[3] = system: Respiratory syncytial virus; assay: Antiviral activity against RSV infected in human HeLa cells assessed as reduction in virus-induced cytopathogenicity after 3 days; format: functional, organism-based; details: 72 h
Human alphaherpesvirus 1 [4] = assay: Antiviral activity against HSV1 KOS infected in human HEL cells assessed as reduction in virus-induced cytopathogenicity after 3 days; format: functional, organism-based; details: Human alphaherpesvirus 1, KOS, 72 h
Punta Toro virus = assay: Antiviral activity against Punta Toro virus infected in african green monkey Vero cells assessed as reduction in virus-induced cytopathogenicity after 3 days; format: functional, organism-based; details: 72 h
Coxsackievirus B4 [5] = assay: Antiviral activity against Coxsackievirus B4 infected in african green monkey Vero cells assessed as reduction in virus-induced cytopathogenicity after 3 days; format: functional, organism-based; details: Enterovirus B, 72 h
[6] = system: Mammalian orthoreovirus 1; assay: Antiviral activity against Reovirus 1 infected in african green monkey Vero cells assessed as reduction in virus-induced cytopathogenicity after 3 days; format: functional, organism-based; details: Mammalian orthoreovirus 1, Vero, 72 h
[7] = system: Vesicular stomatitis virus; assay: Antiviral activity against VSV infected in human HEL cells assessed as reduction in virus-induced cytopathogenicity after 3 days; format: functional, organism-based; details: 72 h
Human respirovirus 3 = assay: Antiviral activity against Parainfluenza-3 virus infected in african green monkey Vero cells assessed as reduction in virus-induced cytopathogenicity after 3 days; format: functional, organism-based; details: Human respirovirus 3, Vero, 72 h
Human alphaherpesvirus 2 = assay: Antiviral activity against HSV2 G infected in human HEL cells assessed as reduction in virus-induced cytopathogenicity after 3 days; format: functional, organism-based; details: Human alphaherpesvirus 2, strain G, 72 h
[8] = Cytotoxicity against human HEL cells assessed as alteration in cell morphology; format: cell-based; how it was run: as §2
Coxsackievirus B4 [9] = assay: Antiviral activity against Coxsackievirus B4 infected in human HeLa cells assessed as reduction in virus-induced cytopathogenicity after 3 days; format: functional, organism-based; details: Enterovirus B, 72 h
[10] = system: Vesicular stomatitis virus; assay: Antiviral activity against VSV infected in human HeLa cells assessed as reduction in virus-induced cytopathogenicity after 3 days; format: functional, organism-based; details: 72 h
[11] = Cytotoxicity against human HeLa cells assessed as alteration in cell morphology; format: cell-based; how it was run: as §2

O=[N+]([O-])c1ccc(-c2ncc[nH]2)cc1
MFC (Candida albicans): 264 µM (≈ 49.9 µg/mL) | MIC (Candida albicans): 33 µM (≈ 6.24 µg/mL) | MBC (Staphylococcus aureus): 33 µM (≈ 6.24 µg/mL) | MIC (Staphylococcus aureus): 4 µM (≈ 0.757 µg/mL) | MFC (Aspergillus niger): 264 µM (≈ 49.9 µg/mL) | MIC (Aspergillus niger): 33 µM (≈ 6.24 µg/mL) | MBC (Bacillus subtilis): 132 µM (≈ 25 µg/mL) | MIC (Bacillus subtilis): 16 µM (≈ 3.03 µg/mL) | MBC (Escherichia coli): 33 µM (≈ 6.24 µg/mL) | MIC (Escherichia coli): 4 µM (≈ 0.757 µg/mL)

O=C(c1ccc([N+](=O)[O-])cc1)n1ccnc1-c1cccc([N+](=O)[O-])c1
MFC (Candida albicans): 295 µM (≈ 99.8 µg/mL) | MIC (Candida albicans): 18 µM (≈ 6.09 µg/mL) | MBC (Staphylococcus aureus): 147 µM (≈ 49.7 µg/mL) | MIC (Staphylococcus aureus): 18 µM (≈ 6.09 µg/mL) | MCC [1]: > 100 µg/mL | EC50 (Human alphaherpesvirus 1 [2]): > 100 µg/mL | EC50 (Sindbis virus): > 100 µg/mL | EC50 [3]: > 100 µg/mL | EC50 (Human alphaherpesvirus 1 [4]): > 100 µg/mL | MFC (Aspergillus niger): 73 µM (≈ 24.7 µg/mL) | MIC (Aspergillus niger): 9 µM (≈ 3.04 µg/mL) | EC50 (Punta Toro virus): 100 µg/mL (≈ 296 µM) | MBC (Bacillus subtilis): 295 µM (≈ 99.8 µg/mL) | MIC (Bacillus subtilis): 36 µM (≈ 12.2 µg/mL) | EC50 (Coxsackievirus B4 [5]): > 100 µg/mL | EC50 [6]: > 100 µg/mL | EC50 [7]: > 100 µg/mL | EC50 (Human respirovirus 3): > 100 µg/mL | EC50 (Human alphaherpesvirus 2): > 100 µg/mL | MCC [8]: > 100 µg/mL | EC50 (Coxsackievirus B4 [9]): > 100 µg/mL | EC50 [10]: > 100 µg/mL | MCC [11]: > 100 µg/mL | MBC (Escherichia coli): 36 µM (≈ 12.2 µg/mL) | MIC (Escherichia coli): 9 µM (≈ 3.04 µg/mL)

COc1ccc(-c2ncc[nH]2)cc1
MFC (Candida albicans): 526 µM (≈ 91.6 µg/mL) | MIC (Candida albicans): 65 µM (≈ 11.3 µg/mL) | MBC (Staphylococcus aureus): 32 µM (≈ 5.57 µg/mL) | MIC (Staphylococcus aureus): 4 µM (≈ 0.697 µg/mL) | MFC (Aspergillus niger): 526 µM (≈ 91.6 µg/mL) | MIC (Aspergillus niger): 65 µM (≈ 11.3 µg/mL) | MBC (Bacillus subtilis): 32 µM (≈ 5.57 µg/mL) | MIC (Bacillus subtilis): 4 µM (≈ 0.697 µg/mL) | MBC (Escherichia coli): 263 µM (≈ 45.8 µg/mL) | MIC (Escherichia coli): 32 µM (≈ 5.57 µg/mL)

c1ccc(-c2ncc[nH]2)cc1 [2-PHENYLIMIDAZOLE]
MFC (Candida albicans): 347 µM (≈ 50 µg/mL) | MIC (Candida albicans): 43 µM (≈ 6.2 µg/mL) | MBC (Staphylococcus aureus): 43 µM (≈ 6.2 µg/mL) | MIC (Staphylococcus aureus): 5 µM (≈ 0.721 µg/mL) | MFC (Aspergillus niger): 694 µM (≈ 100 µg/mL) | MIC (Aspergillus niger): 86 µM (≈ 12.4 µg/mL) | MBC (Bacillus subtilis): 43 µM (≈ 6.2 µg/mL) | MIC (Bacillus subtilis): 5 µM (≈ 0.721 µg/mL) | MBC (Escherichia coli): 43 µM (≈ 6.2 µg/mL) | MIC (Escherichia coli): 5 µM (≈ 0.721 µg/mL)

Nc1ncnc2c1ncn2C[C@H](O)CO [(S)-DHPA]
MCC [1]: > 250 µg/mL | EC50 (Sindbis virus): > 250 µg/mL | EC50 [3]: > 250 µg/mL | EC50 (Punta Toro virus): > 250 µg/mL | EC50 (Coxsackievirus B4 [5]): > 250 µg/mL | EC50 [6]: > 250 µg/mL | EC50 (Human respirovirus 3): > 250 µg/mL | EC50 (Coxsackievirus B4 [9]): > 250 µg/mL | EC50 [10]: > 250 µg/mL | MCC [11]: > 250 µg/mL

O=c1[nH]c(=O)n([C@H]2C[C@H](O)[C@@H](CO)O2)cc1/C=C/Br [BRIVUDINE]
EC50 (Human alphaherpesvirus 1 [2]): 96 µg/mL (≈ 288 µM) | EC50 (Human alphaherpesvirus 1 [4]): 0.04 µg/mL (≈ 0.12 µM) | EC50 [7]: > 250 µg/mL | EC50 (Human alphaherpesvirus 2): 29 µg/mL (≈ 87.1 µM) | MCC [8]: > 250 µg/mL

Nc1ccn(C[C@@H](CO)OCP(=O)(O)O)c(=O)n1.O.O [CIDOFOVIR]
EC50 (Human alphaherpesvirus 1 [2]): 2 µg/mL | EC50 [7]: > 250 µg/mL | EC50 (Human alphaherpesvirus 2): 2 µg/mL | MCC [8]: > 250 µg/mL

OC(Cn1cncn1)(Cn1cncn1)c1ccc(F)cc1F [FLUCONAZOLE]
MFC (Candida albicans): 40 µM (≈ 12.3 µg/mL) | MIC (Candida albicans): 1 µM (≈ 0.306 µg/mL) | MFC (Aspergillus niger): 40 µM (≈ 12.3 µg/mL) | MIC (Aspergillus niger): 1 µM (≈ 0.306 µg/mL)

Nc1nc2c(ncn2COC(CO)CO)c(=O)[nH]1 [GANCICLOVIR]
EC50 (Human alphaherpesvirus 1 [2]): 1 µg/mL (≈ 3.92 µM) | EC50 (Human alphaherpesvirus 1 [4]): 0.06 µg/mL (≈ 0.235 µM) | EC50 [7]: > 100 µg/mL | EC50 (Human alphaherpesvirus 2): 0.06 µg/mL (≈ 0.235 µM) | MCC [8]: > 100 µg/mL

CCn1cc(C(=O)O)c(=O)c2cc(F)c(N3CCNCC3)cc21 [NORFLOXACIN]
MBC (Staphylococcus aureus): 19 µM (≈ 6.07 µg/mL) | MIC (Staphylococcus aureus): 2 µM (≈ 0.639 µg/mL) | MBC (Bacillus subtilis): 19 µM (≈ 6.07 µg/mL) | MIC (Bacillus subtilis): 2 µM (≈ 0.639 µg/mL) | MBC (Escherichia coli): 19 µM (≈ 6.07 µg/mL) | MIC (Escherichia coli): 2 µM (≈ 0.639 µg/mL)

NC(=O)c1ncn([C@@H]2O[C@H](CO)[C@@H](O)[C@H]2O)n1 [RIBAVIRIN]
MCC [1]: > 250 µg/mL | EC50 (Human alphaherpesvirus 1 [2]): > 250 µg/mL | EC50 (Sindbis virus): > 250 µg/mL | EC50 (Human alphaherpesvirus 1 [4]): > 250 µg/mL | EC50 (Coxsackievirus B4 [5]): > 250 µg/mL | EC50 [6]: > 250 µg/mL | EC50 (Human alphaherpesvirus 2): > 250 µg/mL | MCC [8]: > 250 µg/mL | MCC [11]: > 250 µg/mL
